Measurements reported in ChEMBL document CHEMBL3351249, “Potent cholesteryl ester transfer protein inhibitors of reduced lipophilicity: 1,1'-spiro-substituted hexahydrofuroquinoline derivatives” (J Med Chem, 2014).

Assays:
Plasma [1] = assay: Plasma concentration in hemizygous human CETP transgenic mouse at 10 mg/kg, po dosed for 5 consecutive days measured on day 5 and day 7 post dose; assay type: ADME, organism-based; design: dose 10 mg/kg, route oral; settings: in vivo
Kidney [2] = assay: Drug concentration in kidney of hemizygous human CETP transgenic mouse at 10 mg/kg, po dosed for 5 consecutive days measured on day 21 after cessation of drug treatment; assay type: ADME, organism-based; design: dose 10 mg/kg, route oral; settings: in vivo
Method in brief: (§1)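 Male hCETP transgenic mice given oral doses for 5 days in 0.5% hydroxyethylcellulose. Tissues and plasma collected at day 3 and day 21 after the last dose. Fat diluted 6:1 with acetonitrile and homogenized. Analysis by LC/MS/MS on a C18 column with QCs at 4.0−1000 nM, accepted within 30% of target.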

[3] = Terminal elimination half life in healthy human administered as single oral dose; assay type: ADME, organism-based; settings: in vivo, read-out: beta t1/2 (converted)
[4] = Drug concentration in adipose fat of hemizygous human CETP transgenic mouse at 10 mg/kg, po dosed for 5 consecutive days measured on day 21 after cessation of drug treatment; assay type: ADME, organism-based, Adipose tissue; design: dose 10 mg/kg, route oral; settings: in vivo; method in brief: as §1
Mus musculus = assay: Increase in HDL-cholesterol in hemizygous human CETP transgenic mouse at 10 mg/kg, po dosed for 5 consecutive days; assay type: functional
Method in brief: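 Male hemizygous hCETP or hCETP/hApoB100 transgenic mice, 26−30 weeks, chow-fed. Compound suspended in 0.5% aqueous hydroxyethylcellulose, oral gavage each morning for 5 or 14 days. EDTA blood taken 7 h post-dose (fed for 5-day, after 4 h fast for 14-day) from vena facialis under isoflurane. HDL/LDL cholesterol measured on Cobas Integra 400 Plus. Mean ± SEM, one-way ANOVA with Bonferroni.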

[5] = Drug concentration in testes of hemizygous human CETP transgenic mouse at 10 mg/kg, po dosed for 5 consecutive days measured on day 21 after cessation of drug treatment; assay type: ADME, organism-based, Testis; design: dose 10 mg/kg, route oral; settings: in vivo; method in brief: as §1
Kidney [6] = assay: Drug concentration in kidney of hemizygous human CETP transgenic mouse at 10 mg/kg, po dosed for 5 consecutive days measured on day 3 after cessation of drug treatment; assay type: ADME, organism-based; design: dose 10 mg/kg, route oral; settings: in vivo; method in brief: as §1
Muscle tissue [7] = assay: Drug concentration in muscle of hemizygous human CETP transgenic mouse at 10 mg/kg, po dosed for 5 consecutive days measured on day 3 after cessation of drug treatment; assay type: ADME, organism-based; design: dose 10 mg/kg, route oral; settings: in vivo; method in brief: as §1
Muscle tissue [8] = assay: Drug concentration in muscle of hemizygous human CETP transgenic mouse at 10 mg/kg, po dosed for 5 consecutive days measured on day 21 after cessation of drug treatment; assay type: ADME, organism-based; design: dose 10 mg/kg, route oral; settings: in vivo; method in brief: as §1
[9] = Drug concentration in adipose fat of hemizygous human CETP transgenic mouse at 10 mg/kg, po dosed for 5 consecutive days measured on day 3 after cessation of drug treatment; assay type: ADME, organism-based, Adipose tissue; design: dose 10 mg/kg, route oral; settings: in vivo; method in brief: as §1
Plasma [10] = assay: Drug concentration in plasma of hemizygous human CETP transgenic mouse at 10 mg/kg, po dosed for 5 consecutive days measured on day 3 after cessation of drug treatment; assay type: ADME, organism-based; design: dose 10 mg/kg, route oral; settings: in vivo; method in brief: as §1
Liver = assay: Drug concentration in liver of hemizygous human CETP transgenic mouse at 10 mg/kg, po dosed for 5 consecutive days measured on day 3 after cessation of drug treatment; assay type: ADME, organism-based; design: dose 10 mg/kg, route oral; settings: in vivo; method in brief: as §1
[11] = Drug concentration in testes of hemizygous human CETP transgenic mouse at 10 mg/kg, po dosed for 5 consecutive days measured on day 3 after cessation of drug treatment; assay type: ADME, organism-based, Testis; design: dose 10 mg/kg, route oral; settings: in vivo; method in brief: as §1
[12] = target: T1, Cholesteryl ester transfer protein (Homo sapiens, UniProt P11597); assay: Inhibition of human recombinant CETP by fluorescence transfer assay
T1 sequence (P11597 whole entry): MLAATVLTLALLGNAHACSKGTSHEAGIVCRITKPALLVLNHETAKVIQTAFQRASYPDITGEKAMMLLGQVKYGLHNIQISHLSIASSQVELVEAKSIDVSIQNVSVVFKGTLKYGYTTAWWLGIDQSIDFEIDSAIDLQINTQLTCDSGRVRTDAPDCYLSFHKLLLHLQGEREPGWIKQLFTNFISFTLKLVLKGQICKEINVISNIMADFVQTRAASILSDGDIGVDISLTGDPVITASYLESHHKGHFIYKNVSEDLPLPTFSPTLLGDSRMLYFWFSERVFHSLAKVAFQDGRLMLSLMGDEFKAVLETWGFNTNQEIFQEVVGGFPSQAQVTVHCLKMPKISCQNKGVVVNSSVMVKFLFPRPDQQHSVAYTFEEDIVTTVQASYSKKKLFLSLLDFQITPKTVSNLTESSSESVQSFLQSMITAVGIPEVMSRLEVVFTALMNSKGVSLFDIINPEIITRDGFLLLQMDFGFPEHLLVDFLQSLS

Compound	concentration (Plasma [1]) [nM]	Drug uptake (Kidney [2])	half-life [3] [days]	Drug uptake [4]	Activity (Mus musculus) [%]	Drug uptake [5]	Drug uptake (Kidney [6])	Drug uptake (Muscle tissue [7])	Drug uptake (Muscle tissue [8])	Drug uptake [9]	Drug uptake (Plasma [10])	Drug uptake (Liver)	Drug uptake [11]	IC50 [12] [nM]
COc1cc(F)c(C(C)C)cc1-c1ccc(C(F)(F)F)cc1CN1C(=O)O[C@H](c2cc(C(F)(F)F)cc(C(F)(F)F)c2)[C@@H]1C [ANACETRAPIB]	507	Active	3.46	Active	50.5	Active	Active	Active	Active	Active	Active	Active	Active	–
CC(C)c1nc2c(c3c1[C@@H](c1ccc(C(F)(F)F)cc1)OC31CCCC1)[C@@H](O)CC(C)(C)C2	–	–	–	–	–	–	–	–	–	–	–	–	–	51
CC(C)c1nc2c(c3c1[C@@H](c1ccccc1)OC31CCCC1)[C@@H](O)CC(C)(C)C2	–	–	–	–	–	–	–	–	–	–	–	–	–	4050
